Compound activity (PubChem)
ERAP1 inh = blocks human ERAP1 aminopeptidase activity | recombinant ERAP1, Leu-AMC fluorescence, 60 min | 340,000 tested, 0.15% active | inhibition, % at 10.7 µM;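 active = mean replicate inhibition of at least 30%, or all replicates individually reaching that 30% level; inactive = mean below 30% and not every replicate reaching it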;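 also: 0% = neutral control wells and 100% = L-leucinethiol positive control wells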
FGF22 binding = FGF22 (human) thermal shift binding. Q9HCT0. activity (Tm shift, normalised), % at 9.99 µM. recombinant FGF22 thermal shift, SYPRO orange fluorescence; percent of sucrose octasulfate shift, DMSO zero. AID 651658. 340,000 tested, 1.5% active;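 active = mean Tm shift, scaled 0 neutral to 100 positive control, at about 1.3% or above, every replicate too, limit read from the data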
Target sequence (Q9HCT0 whole entry, looked up): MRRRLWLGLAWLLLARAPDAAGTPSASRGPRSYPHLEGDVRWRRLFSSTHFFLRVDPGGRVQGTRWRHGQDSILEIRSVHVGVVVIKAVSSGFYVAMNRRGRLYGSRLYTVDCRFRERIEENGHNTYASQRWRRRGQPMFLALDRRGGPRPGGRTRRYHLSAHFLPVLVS
FN deposition inh = fibronectin deposition inhibition; 350,000 tested, 0.086% active; inhibition, % at 12.6 µM; AH1F fibroblasts, Alexa488-fibronectin deposition fluorescence, overnight;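 active = mean inhibition across replicates of 30% or more, regardless of how many single replicates reach that level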;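 also: positive control wells lacked labelled fibronectin entirely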
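Measured by – fluorescence 485/525 nm · System – AH1F fibroblast monolayer, labelled fibronectin deposition · Amount – 10000 cells per well · Buffer or medium – serum-reduced DMEM (2% serum) · Doses – single dose, pinned · Also added – fluorescent fibronectin at 24 nM final · Schedule – 1 h cell attachment, overnight exposure to compound and label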
PGC1a acetyl inh = PGC1a acetylation modulation, inhibitor mode; U2OS PGC1a acetylation, AlphaScreen anti-acetyl-lysine; with virally co-expressed GCN5 acetyltransferase; 350,000 tested, 0.17% active; inhibition, % at 15.6 µM;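 active = every replicate shows inhibition of at least 40%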;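 also: 0% = neutral control wells and 100% = positive control wells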
SIRT5 inh = inhibitors of human sirtuin-5 desuccinylase; 330,000 tested, 1.1% active; inhibition, % at 15 µM; AID 652115; Purified SirT5, succinyl-peptide AMC, trypsin-coupled fluorescence; Q9NXA8; in the data active = inhibition above about 15%
Target sequence (Q9NXA8 whole entry, looked up): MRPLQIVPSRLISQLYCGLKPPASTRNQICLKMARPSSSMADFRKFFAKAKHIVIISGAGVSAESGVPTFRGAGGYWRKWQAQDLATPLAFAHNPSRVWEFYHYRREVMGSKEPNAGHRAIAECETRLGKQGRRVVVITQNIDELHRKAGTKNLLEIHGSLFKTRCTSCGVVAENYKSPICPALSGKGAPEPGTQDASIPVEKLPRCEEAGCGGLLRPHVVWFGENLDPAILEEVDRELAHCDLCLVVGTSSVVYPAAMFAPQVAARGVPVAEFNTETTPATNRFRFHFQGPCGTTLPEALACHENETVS
The depositor's hits bear a star; . = not tested or not shown. Shown are actives, neighbours in structure and some others; about 2.2% of the full set was active somewhere.

SMILES | ERAP1 inh | FGF22 binding | FN deposition inh | PGC1a acetyl inh | SIRT5 inh
COC(=O)c1ccc(CNCC(=O)Nc2ccc(C(=O)OC)cc2)cc1 | 1 | 43* | 10 | . | 1
CCOC(=O)C1(CCOC)CCN(C2C3CC4CC(C3)CC2C4)CC1 (stereo not given) | -1 | 43* | . | -1 | 1
O=C(Cn1nc(-c2ccc(Cl)cc2)ccc1=O)NCC1CCCO1 (stereo not given) | 5 | 0 | -2 | -4 | 19*
O=C(CNC(=O)c1ccc([N+](=O)[O-])cc1)N/N=C\c1ccc(OC(=O)c2ccccc2)cc1 | . | . | 3 | 2 | .
CCCC(C)C(=O)Nc1nc(C)c(-c2csc(Nc3ccccc3OC)n2)s1 (stereo not given) | -3 | 0 | -7 | -4 | -3
Cc1noc(C)c1NC(=O)Nc1ccc2c(c1)C(=O)N([C@H](C)CO)C[C@H](C)[C@H](CN(C)Cc1ccc(C(=O)Nc3ccccc3N)cc1)O2 | -1 | 0 | . | 1 | .
C[C@H](CO)N1C[C@H](C)[C@H](CN(C)S(=O)(=O)c2ccccc2)Oc2ccc(NC(=O)Nc3cccc4ccccc34)cc2CC1=O | -6 | 0 | . | -6 | 3
CC(=O)OCC1=C(C(=O)O)N2C(=O)C(NC(=O)CCn3nc(C)c(Cl)c3C)C2SC1 (stereo not given) | -2 | 0 | 33* | -9 | -2
Cc1noc(C)c1S(=O)(=O)N(C)C[C@H]1Oc2ccc(NS(=O)(=O)c3cn(C)cn3)cc2CC(=O)N([C@@H](C)CO)C[C@@H]1C | 1 | 0 | -7 | -4 | 0
Cc1nc(SCC(=O)c2cc3ccccc3oc2=O)c(C#N)c(-c2cccs2)c1C(=O)Nc1ccccc1 | 3 | 43* | -2 | . | -5
Nc1nc(SCC(=O)O)[nH]c(=O)c1NC(=O)c1ccccc1F | -2 | 43* | -7 | . | -1
CCOc1ccc(N2C(=O)Cc3ccccc3C2=O)cc1 | -1 | 0 | 5 | 43* | 1
CCN(CC)c1ccc(S(=O)(=O)N2CCOCC2)cc1NC(=O)CN1CCN(Cc2ccccc2)CC1 | . | 0 | 2 | -7 | 29*
Cc1ccc(/C=N/NC(=O)Cn2cnc3ccccc32)cc1 | -3 | 0 | 9 | -4 | 0
CCOC(=O)C1(CCOc2ccccc2)CCN(CCCn2cccn2)CC1 | 0 | 43* | 3 | -3 | -3
CCn1cc(CN2CCN(Cc3cccc(OC)c3)C(CCO)C2)c(C)n1 (stereo not given) | -1 | 43* | 3 | . | 0
Cc1c(NC(=S)NC(=O)c2sc3ccccc3c2Cl)cccc1C(=O)O | -2 | 0 | -13 | . | 36*
O=C1N(Cc2cccc(Cl)c2)C[C@@H]2C[C@@H](c3cccn3-c3nccs3)N3CCC[C@@]123 | . | 0 | -2 | -14 | -4
O=C(N/N=C/c1cc(Br)c(Br)s1)c1ccncc1 | 1 | 44* | 4 | 1 | 2
COc1cccc(C(=O)Nc2ccc3c(c2)C(=O)N(C)C[C@H](OC)[C@H](C)CN(CC2CC2)[C@H](C)CO3)c1 | -3 | 0 | 5 | -12 | -2
CCNC(=O)C[C@@H]1CC[C@H]2[C@@H](COC[C@H](O)CN2C(=O)c2cccnc2)O1 | 2 | 0 | -7 | -7 | 17*
Cc1ccnc(NS(=O)(=O)c2ccc(NC(=O)/C=C/c3ccccc3)cc2)n1 | -3 | 0 | 1 | 15 | 4
O=C(c1ccccn1)N1C[C@@H]2[C@H](c3ccccc31)[C@H](CO)N2C(=O)Nc1ccccc1 | -1 | 0 | . | 0 | 1
COc1ccc(S(=O)(=O)Nc2ccc3c(c2)C(=O)N([C@@H](C)CO)C[C@H](C)[C@H](CN(C)Cc2ccc(Oc4ccccc4)cc2)O3)cc1 | -1 | -1 | . | 4 | 38*
C[C@H]1CN([C@@H](C)CO)C(=O)c2cc(-c3cccnc3)cnc2O[C@@H]1CN(C)C(=O)Nc1ccc2c(c1)OCO2 | 2 | 0 | -7 | 11 | 0
SMILES | ERAP1 inh | FGF22 binding | FN deposition inh | PGC1a acetyl inh | SIRT5 inh
Cc1ccsc1/C=N/NC(=O)c1ccncc1 | 5 | 43* | -4 | -2 | 4
CC(=O)Nc1ccc(NC(=O)c2nc(S(=O)(=O)Cc3ccccc3)ncc2Cl)cc1 | -1 | 0 | 51* | . | -3
Cc1nn(CC(=O)Nc2ccc(Cl)cn2)c(C)c1[N+](=O)[O-] | . | . | -5 | 11 | .
COc1ccc(OCCN2C(=O)NC3(CCc4ccccc4C3)C2=O)cc1 (stereo not given) | 4 | 44* | 6 | . | -1
COc1ccc(C2NC(Cc3ccccc3)(C(=O)O)C3C(=O)N(c4ccccc4OC)C(=O)C23)cc1 (stereo not given) | 3 | 43* | . | 7 | 8
Clc1ccc(CNC2CCN(Cc3ccccc3)CC2)cc1 | -5 | 0 | 0 | 2 | -1
Cc1ccc(S(=O)(=O)N(C)C[C@@H]2OCCCC[C@@H](C)Oc3ccc(NS(=O)(=O)c4ccc(F)cc4)cc3C(=O)N([C@@H](C)CO)C[C@@H]2C)cc1 | 2 | 0 | -3 | -14 | 29*
O=C(Nc1nc2ccccc2n1CCN1CCOCC1)c1ccc(Cn2cc([N+](=O)[O-])cn2)o1 | 2 | 0 | 6 | . | -1
COc1cccc(C(=O)N2C[C@@H]3[C@H](c4ccccc42)[C@@H](CO)N3C(=O)c2ccc(F)cc2)c1 | 3 | 1 | -6 | 5 | 0
CCCN1C[C@H](C)[C@@H](OC)CN(C)C(=O)c2cc(NC(=O)Nc3ccccc3F)ccc2OC[C@H]1C | . | 0 | 13 | 9 | 3
CCOc1ccc(CN(C)CC(=O)Nc2cc(C)c(C)cc2[N+](=O)[O-])cc1 | -2 | 43* | 10 | 0 | -2
COc1ccccc1/C=N/NC(=O)CCn1cnc2ccccc21 | -3 | 44* | 8 | . | 0
O=C(NCC(c1ccco1)N1CCOCC1)c1ccc(F)cc1 (stereo not given) | 2 | 0 | 6 | -8 | -5
CC(C)C#Cc1ccc2c(c1)O[C@@H](CN(C)Cc1ccccc1)[C@@H](C)CN([C@@H](C)CO)S2(=O)=O | 2 | 0 | -16 | 99* | 17*
Cc1cc(NC(=O)CSc2nnc(C3COc4ccccc4O3)n2N)no1 (stereo not given) | -3 | 43* | -9 | 8 | -8
COc1ccc(-n2nc(C#N)c(Cl)cc2=O)cc1 | -2 | . | 10 | 90* | -5
COc1ccc2[nH]c(=O)c(CN(CC3CCCO3)C(=S)Nc3ccc(C)cc3)cc2c1 (stereo not given) | -1 | 43* | 10 | . | -1
